Data as given in ChEMBL document CHEMBL1121452, “8-Chloro-1-methyl-6-phenyl-4H-s-triazolo[4,3-a][1,4]benzodiazepines with substituents at C-4” (1980).

Key:
Assay type in all cases: functional
Mus musculus [1] = species on record: Mus musculus; test: Evaluated for the pentylene induced clonic convulsions (P) in CF1 mice
Summary of the method: (§1)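 Compounds dissolved or suspended in 0.25% aqueous methylcellulose and given ip to mice in groups of four or six per dose, at several dose levels spaced 0.3 log units apart. Scoring follows previously described procedures. ED50 values in mg/kg were calculated by the Spearman-Karber method.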

Mus musculus [2] = species on record: Mus musculus; test: Evaluated for antagonistic activity on nicotine-induced tonic-extensor convulsions (TE) in CF1 mice; summary of the method: as §1
Mus musculus [3] = species on record: Mus musculus; test: Loss of traction (TR) was evaluated in CF1 mice; summary of the method: as §1
Mus musculus [4] = species on record: Mus musculus; test: Evaluated for the antagonism of nicotine induced death (D) in CF1 mice; summary of the method: as §1
Mus musculus [5] = species on record: Mus musculus; test: Loss of righting reflex (LORR) was evaluated in CF1 mice; summary of the method: as §1
Mus musculus [6] = species on record: Mus musculus; test: Loss of righting reflex (LORR) was evaluated in mice; summary of the method: as §1
Mus musculus [7] = species on record: Mus musculus; test: Loss of traction (TR) was evaluated in mice; summary of the method: as §1

What does the source list for CC(=O)OC1N=C(c2ccccc2)c2cc(Cl)ccc2-n2c(C)nnc21 (centres undefined)?
ED50 (Mus musculus [1]): 8.9 mg/kg; ED50 (Mus musculus [2]): 1 mg/kg; ED50 (Mus musculus [3]): 18 mg/kg; ED50 (Mus musculus [4]): 1 mg/kg; ED50 (Mus musculus [5]): > 200 mg/kg

How did the ED50 (Mus musculus [1]) turn out when Cc1nnc2n1-c1ccc(Cl)cc1C(c1ccccc1)=NC2C (centres undefined) was run?
Its ED50 is 0.1 mg/kg.

What about the ED50 (Mus musculus [2]) of the same compound?
Its ED50 is 0.056 mg/kg.

And the ED50 (Mus musculus [3])?
Its ED50 is 1.8 mg/kg.

What about the ED50 (Mus musculus [4]) of the same compound?
The ED50 was 0.056 mg/kg.

What about the ED50 (Mus musculus [6]) of the same compound?
Its ED50 is over 200 mg/kg.

Which results are given for CCOC(=O)C1(C)N=C(c2ccccc2)c2cc(Cl)ccc2-n2c(C)nnc21 (centres undefined)?
ED50 (Mus musculus [1]): 40 mg/kg; ED50 (Mus musculus [2]): 16 mg/kg; ED50 (Mus musculus [3]): 112 mg/kg; ED50 (Mus musculus [4]): 18 mg/kg; ED50 (Mus musculus [5]): > 200 mg/kg

What does the source list for CCOC(=O)CC1(C(=O)OCC)N=C(c2ccccc2)c2cc(Cl)ccc2-n2c(C)nnc21 (centres undefined)?
ED50 (Mus musculus [1]): > 50 mg/kg; ED50 (Mus musculus [2]): > 200 mg/kg; ED50 (Mus musculus [3]): > 200 mg/kg; ED50 (Mus musculus [4]): > 200 mg/kg; ED50 (Mus musculus [5]): > 200 mg/kg

Cc1nnc2n1-c1ccc(Cl)cc1C(c1ccccc1)NC2=O (centres undefined) was tested. Which ED50 (Mus musculus [1]) did it give?
Its ED50 is over 25 mg/kg.

What about the ED50 (Mus musculus [2]) of the same compound?
Its ED50 is over 100 mg/kg.

What about the ED50 (Mus musculus [3]) of the same compound?
Its ED50 is over 100 mg/kg.

What about the ED50 (Mus musculus [5]) of the same compound?
Its ED50 is over 100 mg/kg.

Which results are given for Cc1nnc2n1-c1ccc(Cl)cc1C(c1ccccc1)=[N+]([O-])C2?
ED50 (Mus musculus [1]): 1.8 mg/kg; ED50 (Mus musculus [2]): 0.2 mg/kg; ED50 (Mus musculus [3]): 10 mg/kg; ED50 (Mus musculus [4]): 0.2 mg/kg; ED50 (Mus musculus [5]): > 200 mg/kg

Cc1nnc2n1-c1ccc(Cl)cc1C(c1ccccc1)=NC2N (centres undefined) was tested. Which ED50 (Mus musculus [1]) did it give?
The ED50 was 3.5 mg/kg.

And the ED50 (Mus musculus [2])?
Its ED50 is 0.36 mg/kg.

And the ED50 (Mus musculus [3])?
The ED50 was 18 mg/kg.

What about the ED50 (Mus musculus [4]) of the same compound?
The ED50 was 0.63 mg/kg.

And the ED50 (Mus musculus [6])?
The ED50 was over 100 mg/kg.

For CCOC(=O)C1N=C(c2ccccc2)c2cc(Cl)ccc2-n2c(C)nnc21 (centres undefined), which ED50 (Mus musculus [1]) is on record?
Its ED50 is over 100 mg/kg.

What about the ED50 (Mus musculus [2]) of the same compound?
The ED50 was 50 mg/kg.

And the ED50 (Mus musculus [3])?
The ED50 was over 100 mg/kg.

And the ED50 (Mus musculus [4])?
Its ED50 is 45 mg/kg.

What about the ED50 (Mus musculus [6]) of the same compound?
The ED50 was over 100 mg/kg.

What does the source list for Cc1nnc2n1-c1ccc(Cl)cc1C1(c3ccccc3)ON1C2 (centres undefined)?
ED50 (Mus musculus [1]): 0.2 mg/kg; ED50 (Mus musculus [2]): 0.12 mg/kg; ED50 (Mus musculus [3]): 2.5 mg/kg; ED50 (Mus musculus [4]): 0.12 mg/kg; ED50 (Mus musculus [5]): > 25 mg/kg

Which results are given for Cc1nnc2n1-c1ccc(Cl)cc1C(c1ccccc1)=NC2CC(=O)O (centres undefined)?
ED50 (Mus musculus [1]): 5 mg/kg; ED50 (Mus musculus [2]): 0.9 mg/kg; ED50 (Mus musculus [3]): 13 mg/kg; ED50 (Mus musculus [4]): 0.9 mg/kg; ED50 (Mus musculus [6]): > 200 mg/kg

Cc1nnc2n1-c1ccc(Cl)cc1C(c1ccccc1)N=C2N (centres undefined) was tested. Which ED50 (Mus musculus [1]) did it give?
Its ED50 is over 100 mg/kg.

And the ED50 (Mus musculus [2])?
Its ED50 is 40 mg/kg.

What about the ED50 (Mus musculus [3]) of the same compound?
The ED50 was over 200 mg/kg.

And the ED50 (Mus musculus [4])?
The ED50 was 40 mg/kg.

And the ED50 (Mus musculus [5])?
Its ED50 is over 200 mg/kg.

For CCOC(=O)C1(N)N=C(c2ccccc2)c2cc(Cl)ccc2-n2c(C)nnc21 (centres undefined), which ED50 (Mus musculus [1]) is on record?
The ED50 was 32 mg/kg.

What about the ED50 (Mus musculus [2]) of the same compound?
The ED50 was 3.1 mg/kg.

What about the ED50 (Mus musculus [3]) of the same compound?
The ED50 was 159 mg/kg.

What about the ED50 (Mus musculus [4]) of the same compound?
Its ED50 is 4.5 mg/kg.

What about the ED50 (Mus musculus [5]) of the same compound?
The ED50 was over 200 mg/kg.

Which results are given for Cc1nnc2n1-c1ccc(Cl)cc1C(c1ccccc1)=NC2O (centres undefined) [4-HYDROXY-ALPRAZOLAM]?
ED50 (Mus musculus [1]): 8.9 mg/kg; ED50 (Mus musculus [2]): 4 mg/kg; ED50 (Mus musculus [3]): 23 mg/kg; ED50 (Mus musculus [4]): 4 mg/kg; ED50 (Mus musculus [5]): > 50 mg/kg

For Cc1nnc2n1-c1ccc(Cl)cc1C(c1ccccc1)=NC2 [ALPRAZOLAM], which ED50 (Mus musculus [1]) is on record?
The ED50 was 0.2 mg/kg.

And the ED50 (Mus musculus [2])?
The ED50 was 0.02 mg/kg.

And the ED50 (Mus musculus [7])?
The ED50 was 0.6 mg/kg.

And the ED50 (Mus musculus [4])?
Its ED50 is 0.02 mg/kg.

And the ED50 (Mus musculus [5])?
The ED50 was over 100 mg/kg.
